The species named for assay [1] is Mesocricetus auratus. Put plainly: Reduction in wet lung weight relative to the body weight in hamsters.
The target in assay [2] is T1, Neutrophil elastase (Homo sapiens, UniProt P08246).
T1 sequence (P08246 whole entry): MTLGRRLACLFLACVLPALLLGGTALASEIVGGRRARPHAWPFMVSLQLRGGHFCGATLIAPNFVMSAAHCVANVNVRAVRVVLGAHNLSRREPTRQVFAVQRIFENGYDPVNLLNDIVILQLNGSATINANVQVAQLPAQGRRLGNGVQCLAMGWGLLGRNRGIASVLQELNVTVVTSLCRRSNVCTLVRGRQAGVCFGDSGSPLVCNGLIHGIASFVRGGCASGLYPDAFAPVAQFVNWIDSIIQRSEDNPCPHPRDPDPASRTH
Put plainly: Inhibitory activity against Human Neutrophil Elastase by HNE-catalyzed hydrolysis of MeO-Suc-Ala-Ala-Pro-Val-pNa.

The test system of assay [3] is Mesocricetus auratus. In words: Oral administration at a dose of 37.5 mg/kg 30 min prior to HNE (100 mg/hamster) and reduction in the number of white blood cells was reported.
Assay [4] concerns Cricetinae gen. sp. In words: Inhibition at the oral dose of 25 mg/kg 30 min prior to […] dose of 10 microg of HNE in hamster. It counts as functional, Cricetulus griseus.
Assay [5] relates to Mesocricetus auratus. In words: Oral administration at a dose of 37.5 mg/kg 30 min prior to HNE and reduction in the number of white blood cells was reported.
For assay [6], the system named is Cricetinae gen. sp. In words: Inhibition at the oral dose of 10 mg/kg 30 min prior to […] dose of 50 microg of HNE in hamster. It counts as functional, Cricetulus griseus. The essentials: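 Anesthetized hamsters received HNE (50 µg/hamster) intratracheally, with the compound given orally as a solution in 10% PEG/PBS 30 min beforehand. Lung hemorrhage was quantified 4 h later by spectrophotometric hemoglobin measurement in lung lavage. Percent inhibition is relative to HNE and saline controls: 100% equals saline, 0% equals HNE.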

The results in this text go back to ChEMBL document CHEMBL1130061, “Discovery and biological activity of orally active peptidyl trifluoromethyl ketone inhibitors of human neutrophil elastase” (J Med Chem, 1997).

SMILES strings stand for the structures. Numbered stars: 1 amine (or outer) side, 2 acyl side, 3 side chain; on linkers, the order of the positions; unused ones are H or OH. Peptide text beside a SMILES is read from it. * marks the point of attachment. CO = O=C([*:1])[*:2]; NHPh = c1ccc(N*)cc1; CF3 = FC(F)(F)*

Usually Ki stands for the equilibrium dissociation constant of an inhibitor or competing ligand from its target. Low readings indicate higher affinity, high ones lower affinity. As usually defined, the inhibition in vivo is the relative decrease from the control value, in per cent.

For `CC(C)[C@H](NC(=O)Oc1ccc(F)cc1)C(=O)N1CCC[C@H]1C(=O)N[C@H](C(=O)C(F)(F)F)C(C)C`, the Lw/Bw in assay [1] turned out to be 63. In assay [2], this compound gave a Ki of 0.63 nM. For the same compound, in assay [3], the Reduction is -67%.

`CC(C)[C@H](NC(=O)c1c[nH]cn1)C(=O)N1CCC[C@H]1C(=O)N[C@H](C(=O)C(F)(F)F)C(C)C` yielded a Lw/Bw in assay [1] of -42. Also, in assay [2], the Ki is 63 nM. Besides, the Reduction in assay [3] is -267%.

Regarding `CC(C)[C@H](NC(=O)c1ccncc1)C(=O)N1CCC[C@H]1C(=O)N[C@H](C(=O)C(F)(F)F)C(C)C`, the Lw/Bw in assay [1] is -15. The same compound returned a Ki in assay [2] of 3.8 nM. For the same compound, the Reduction in assay [3] was -45%.

As for `CC(C)C(NC(=O)C1CCCN1C(=O)[C@@H](NC(=O)CCC(=O)NS(=O)(=O)c1cccc2ccccc12)C(C)C)C(=O)C(F)(F)F` (some centres undefined), the Lw/Bw in assay [1] was -80. Further, the affinity in assay [2], expressed as Ki, was 6.1 nM. The Reduction in assay [3] is -212%.

As to `COc1ccc(S(=O)(=O)N[C@H](C(=O)N2CCCC2C(=O)NC(C(=O)C(F)(F)F)C(C)C)C(C)C)cc1` (some centres undefined), the Lw/Bw in assay [1] is 29. Further, the Ki in assay [2] is 8 nM. In assay [3], the Reduction is -42%.

Compound `CC(C)C(NC(=O)C1CCCN1C(=O)[C@@H](NC(=O)c1cc(C(=O)O)cc(C(=O)O)c1)C(C)C)C(=O)C(F)(F)F` (some centres undefined) showed a Lw/Bw in assay [1] of -45. The compound further gave a Ki in assay [2] of 43 nM. Moreover, the Reduction in assay [3] is -105%.

Consider `CC(C)[C@H](NC(=O)N1CCOCC1)C(=O)N1CCC[C@H]1C(=O)N[C@H](C(=O)C(F)(F)C(F)(F)F)C(C)C`, for which the Ki in assay [2] was 170 nM. Moreover, the inhibition in vivo at 25 mg/kg in assay [4] was found to be 69%.

For the compound `CC(C)[C@H](NC(=O)Oc1ccccc1)C(=O)N1CCC[C@H]1C(=O)N[C@H](C(=O)C(F)(F)F)C(C)C`, the Reduction in assay [5] came to 77%. Moreover, the inhibition in vivo at 10 mg/kg in assay [6] was determined as 91%. In assay [1], this compound showed a Lw/Bw of 62. The Ki in assay [2] came out at 1.3 nM.

In the case of `CC(C)C(NC(=O)C1CCCN1C(=O)[C@H](C(C)C)N(CCCc1ccccc1)CCCc1ccccc1)C(=O)C(F)(F)F.Cl` (some centres undefined), the Lw/Bw in assay [1] is -23. The Ki in assay [2] was 1.7 nM. Also, the Reduction in assay [3] is -39%.

With `COc1ccc(C(=O)N[C@H](C(=O)N2CCC[C@H]2C(=O)N[C@H](C(=O)C(F)(F)F)C(C)C)C(C)C)cc1`, the Reduction in assay [5] is reported as 91%. Besides, the inhibition in vivo at 10 mg/kg in assay [6] was found to be 84%. This compound came in with a Lw/Bw in assay [1] of 77.

Compound `CC(C)[C@H](NC(=O)c1ccc(C(=O)N2CCOCC2)cc1)C(=O)N1CCC[C@H]1C(=O)N[C@H](C(=O)C(F)(F)C(F)(F)F)C(C)C` came in with a Ki in assay [2] of 25 nM. Further, the inhibition in vivo at 25 mg/kg in assay [4] worked out at 74%.

Take `CC(C)C(NC(=O)C1CCCN1C(=O)[C@@H](NS(=O)(=O)c1ccc([N+](=O)[O-])cc1)C(C)C)C(=O)C(F)(F)F` (some centres undefined): the Lw/Bw in assay [1] is -36. This compound also registered a Ki in assay [2] of 5.2 nM. Besides, in assay [3], the Reduction was -118%.

Turning to `CC(C)[C@H](NC(=O)c1ccccc1)C(=O)N1CCC[C@H]1C(=O)N[C@H](C(=O)C(F)(F)F)C(C)C` (HELM PEPTIDE1{[O=C(c1ccccc1)[*:2]].V.P.V.[FC(F)(F)[*:1]]}$$$$V2.0), the Lw/Bw in assay [1] stood at 62. In assay [2], affinity was put at a Ki of 6.8 nM. Further, the Reduction in assay [3] was -7%.

`CC(=O)N[C@H](C(=O)N1CCC[C@H]1C(=O)N[C@H](C(=O)C(F)(F)F)C(C)C)C(C)C` (HELM PEPTIDE1{[ac].V.P.V.[FC(F)(F)[*:1]]}$$$$V2.0): the Lw/Bw in assay [1] is 8. The compound also registered a Ki in assay [2] of 45 nM. For the same compound, the Reduction in assay [3] was -120%.

Compound `CC(C)[C@H](NC(=O)Nc1ccccc1)C(=O)N1CCC[C@H]1C(=O)N[C@H](C(=O)C(F)(F)F)C(C)C` ({NHPh-CO}-Val-Pro-Val-CF3) registered a Lw/Bw in assay [1] of -2. In assay [2], this compound showed a Ki of 2.6 nM. Besides, in assay [3], the Reduction is -184%.
